# Compound activity (PubChem)
# EphB4 ephrin blk – antagonists of human EphB4-ephrin-B2 interaction | EphB4 LBD / TNYL-RAW-Alexa532 peptide, fluorescence polarization | inhibition, % at 7 µM | P54760 | AID 720 | hit rate 0.15% among 97,000;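 active = inhibition above the screen-wide mean inhibition plus 3 SD, cut at about 15% in these data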;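 also: 0% = DMSO wells and 100% = excess unlabeled TNYL-RAW peptide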
# Cav3 T inh – inhibitors of human Cav3.2 T-type calcium channel; O95180; Cav3.2-expressing cells, Fluo-4 calcium fluorescence FDSS; active compounds read low; B-score at 10 µM; hit rate 4% among 100,000; AID 449739;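 active = single-dose well whose peak fluorescence ratio is a statistical outlier from its plate by either plate-standardised score or position-corrected B-score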
# DAT uptake mod – changed human dopamine transporter uptake under cocaine IC80. Q01959. AID 449768. LLC-PK1 hDAT cells, [14C]-dopamine uptake with cocaine IC80; actives deviate in either direction. hit rate 1.3% among 110,000. B-score at 10 µM;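 active = Z score or B-score, a plate-position-corrected score, falls beyond the plate's 99.7% confidence bounds, in either direction; inactive = both scores lie inside the 99.7% bounds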;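 also: scored against the spread of the other compound wells on the same plate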
# Rev-RRE block – inhibitors of HIV-1 Rev-RRE RNA interaction. P05866. hit rate 0.79% among 97,000. Rev peptide-RRE RNA binding, FRET. AID 704. inhibition, % at 8 µM;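 active = inhibition above the screen-wide mean plus 3 SD, cut at about 35% in these data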;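 also: 0% = median DMSO wells and 100% = median Neomycin B control wells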
#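 assay system = Cy5-tagged RRE RNA duplex with fluorescein-tagged Rev peptide | incubation = 5 + 15 min at 25 °C | also added = labelled Rev peptide | measure = % inhibition of FRET ratio versus controls | benchmarks = DMSO wells as 0% and neomycin B wells as 100% inhibition | measured by = FRET fluorescence readout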
# An asterisk follows results filed as active; nt = no result shown; [ ] = dose if it differs, or a comment. A selection: hits, their analogues and other compounds. The true share with any hit is near 5.4%.
SMILES,EphB4 ephrin blk,Cav3 T inh,DAT uptake mod,Rev-RRE block
Cc1ccc(C2C3CSCC=C3C(C#N)=C(N)C2(C#N)C#N)cc1 (stereo unspecified),nt,-0.67,1.5,nt
CCOc1ccc(CN(C(=O)c2ccco2)C2CCS(=O)(=O)C2)cc1 (stereo unspecified),-4,0.89,0.0071,1
CCn1c(Sc2ccc(N)cc2Cl)nc2ccccc21,2,-2.9,0.042,4
Cc1ccc(S(=O)(=O)C(C#N)c2nc3ccccc3nc2N2CCCC2)cc1 (stereo unspecified),5,-3.6,-0.23,77*
Cc1cc(/C=N/NC(=O)Cn2c3ccccc3c(=O)c3ccccc32)c(C)n1-c1ccccc1,-8,nt,nt,1
CCOC(=O)c1oc2ccccc2c1NC(=O)c1ccc(Cl)s1,2,-1.4,-2.4*,10
Cc1ccc(-n2c(SCC(N)=O)nnc2-c2ccc(S(=O)(=O)N3CCCCC3)cc2)c(C)c1,-6,1.3,-0.42,1
O=C(O)CCC(=O)N1CCN(c2cccc(Cl)c2)CC1,1,0.29,-1.5,5
Cc1ccc(NCc2nnc(SCC(=O)Nc3ncc(C)s3)n2CC2CCCO2)c(C)c1 (stereo unspecified),-6,-4.5*,0.32,2
CCOC(=O)Cc1csc(NC(=O)c2c(-c3c(Cl)cccc3Cl)noc2C)n1,3,-4.9*,1.7,7
COc1ccc(Cl)cc1S(=O)(=O)N1CCCC1,-1,0.43,0.22,11
CC(=O)Nc1nnc(SCC(=O)NCCOc2ccccc2)s1,-2,0.061,-8*,3
Cc1nn(Cc2ccccc2)c(C)c1NC(=O)c1cc(-c2ccco2)on1,1,-6.2*,-0.93,7
O=C(NCCCn1ccnc1)c1ccc(Br)c(S(=O)(=O)N2CCOCC2)c1,3,0.38,-8.4*,6
CCOc1ccc(-n2c(SCc3nc(-c4ccc(C)cc4)no3)nnc2-c2ccncc2)cc1,-2,-4.3*,0.89,8
CCN(CCCNC(=O)C1CCC(=O)N1C(C)C)c1cccc(C)c1 (stereo unspecified),-4,-0.23,0.79,-5
CCn1ncc(Br)c1C(=O)N(C)C12CC3CC(CC(C3)C1)C2,-7,-5.1*,0.72,6
Cc1ccccc1-c1nc(S(=O)(=O)c2ccc(Cl)cc2)c(NCCN2CCOCC2)o1,1,-2.1,1.9*,7
Cc1ccc(C(=O)NCCN2C3=NC[C@H](C(C)C)N3C[C@H]2Cc2ccc(O)cc2)cc1Br,nt,0.73,-0.5,nt
Cc1ccc(C(=O)CC2(O)C(=O)N(Cc3ccccc3)c3ccccc32)o1 (stereo unspecified),8,-1.4,0.012,6
CCc1c(C)nc2cc(-c3ccc(OC)c(OC)c3)nn2c1NCC1CC1,1,nt,nt,5
O=C(CCN1C(=O)c2ccccc2C1=O)N1CCN(Cc2ccc(Cl)cc2Cl)CC1,nt,-6*,1.9,nt
O=C(c1ccc(C#CC2(O)CCCCC2)cc1)N1CCN(C(c2ccccc2)c2ccccc2)CC1,5,-5.1*,-0.038,-1
COc1cccc(NC(=O)CSc2nc3ccccc3cc2Cc2ccccc2)c1,8,-4*,0.55,16
Cc1nc2cc(NC(=O)COc3ccc(C#N)cc3)ccc2n1-c1ccccc1,1,1.2,-7.9*,5
SMILES,EphB4 ephrin blk,Cav3 T inh,DAT uptake mod,Rev-RRE block
COc1cc(O)oc1C=Nc1ccc(Oc2ccccc2)cc1,-6,-0.015,-0.62,5
CCOc1cc(CNc2ccccc2)cc(Br)c1OCC(=O)NC(C)(C)C,0,-5.1*,-0.68,-1
O=C(Nc1c(C(=O)O)[nH]c2ccccc12)NC1CCCCC1,6,0.43,-2.1*,5
O=C(NCc1ccc(Cl)cc1)c1cnn2ccccc12,1,0.15,-0.7,0
Oc1ccc(-c2nc3ccccn3c2NCc2ccco2)cc1,1,0.11,0.88,6
CCOC(=O)N1CCN(C(=O)C2CCCN(S(=O)(=O)c3ccc(C)cc3)C2)CC1 (stereo unspecified),2,0.72,0.56,9
COc1ccc(C2NC(=O)NC(O)(C(F)(F)F)C2C(=O)c2ccc(C)cc2)cc1 (stereo unspecified),-7,-3,0.54,3
CCOC(=O)c1c(NS(C)(=O)=O)sc2c1CCC(C)C2 (stereo unspecified),1,-10*,-0.19,2
CC1CCN(C(=O)CN(c2ccc(Cl)c(C(F)(F)F)c2)S(C)(=O)=O)CC1,1,-1.2,0.45,12
Fc1ccc(-n2nnc(-c3cccnc3)n2)cc1,nt,0.056,-0.14,nt
O=C(NC1CCCC1)C(c1ccccc1)N(Cc1ccco1)C(=O)Cc1cccs1 (stereo unspecified),-6,-6.2*,-0.23,5
CCCCC(=O)N(Cc1ccc(-c2ccccc2-c2nn[nH]n2)cc1)[C@H](C(=O)O)C(C)C,nt,0.29,-1.1,nt
O=C1CC(N(CCc2ccccc2)C(=S)Nc2cc(Cl)ccc2Cl)C(=O)N1c1c(Cl)cccc1Cl (stereo unspecified),4,-2.6*,-1.7,16
CCOc1nc(-c2ccccc2Cl)ccc1C#N,-12,-2.8,-0.78,2
c1ccc(CSc2nnc(-c3c[nH]c4ccccc34)o2)cc1,0,-0.03,-1.1,13
N#CC(C(=O)OC1CCCCC1)c1nc2ccccc2nc1N1CCCCC1 (stereo unspecified),4,-1.3,-1.9,16
Cc1cc2ccccc2n1CCNC(=O)c1ccc(S(=O)(=O)N2CCCCC2)cc1,3,-0.085,2.5*,13
Cc1ccc(NCc2nnc(SCCN3CCCCC3)n2CC2CCCO2)cc1Cl (stereo unspecified),-1,-1.3,2.4*,11
CC(C)NC(=O)c1cc(-c2ccco2)nn1-c1ccc(Cl)cc1,-3,-4,-0.02,2
O=C(Nc1ccc(OC(F)F)c(Cl)c1)Nc1ccc2c(c1)OCO2,-5,-0.14,-7*,6
O=C(CCC(=O)N(CC(=O)NC1CCCCC1)c1ccc2c(c1)OCO2)Nc1ccccn1,nt,-5.7*,0.53,nt
Cc1cccc(N2CCN(C(c3cccs3)c3nnnn3C(C)(C)C)CC2)c1C (stereo unspecified),4,-6.4*,0.14,7
C/C(N)=C(/C#N)C(=O)CSc1nc(C2CCCCC2)n(-c2ccccc2)n1,nt,-5.1*,2.1,nt
Cc1ccc(C)c(-n2c(SCC(=O)Nc3nonc3C)nnc2-c2ccoc2C)c1,7,-6*,0.93,11
Cc1nn(CCC#N)c(NC(=O)c2ccc(Cl)cc2Cl)c1P(=O)(Nc1ccc([N+](=O)[O-])cc1)N1CCOCC1 (stereo unspecified),6,-0.11,-6.5*,1
SMILES,EphB4 ephrin blk,Cav3 T inh,DAT uptake mod,Rev-RRE block
O=C(COC(=O)c1cc(S(=O)(=O)N2CCOCC2)ccc1O)NCCc1ccccc1,1,-0.0022,-0.15,7
Cn1cc(C(=O)N2CCN(C(=O)c3ccco3)CC2)c2c3ccccc3n(C)c2c1=O,-11,1.6,-0.43,0
Cc1cc(C)n(-c2nc(SCCN(C)C)c3c4c(sc3n2)COC(C)(C)C4)n1,-8,-0.0071,1.2,4
CC1=C(C#N)C(Nc2ccc(C)cn2)(C(F)(F)F)C(=O)N1 (stereo unspecified),-2,0.49,-0.63,16
CS(=O)(=O)N1CC(C(=O)NC2CC2)Oc2ccc(Cl)cc21 (stereo unspecified),3,0.46,-0.97,6
O=C(Nc1nccs1)c1cccc(NC(=O)c2ccco2)c1,1,-0.4,1.3,3
O=C(Nc1cccc(F)c1)N1CCN(C/C=C/c2ccccc2)CC1,-1,-2.7,2.2*,9
O=C1CC(/C=C/c2ccco2)=Nc2ccccc2N1,-2,-0.62,1.2,41*
COc1ccc(-c2nnc(SCC(=O)N(Cc3ccccc3)C(C)(C)C)o2)cc1OC,4,-7.1*,-0.56,-1
O=C(Nc1ccc2c(c1)OCO2)C(c1ccccc1)N1CCN(C(=O)c2ccco2)CC1 (stereo unspecified),nt,-0.16,-1.8,nt
